According to ChEMBL document CHEMBL1123867, “Anticonvulsant O-alkyl sulfamates. 2,3:4,5-Bis-O-(1-methylethylidene)-beta-D-fructopyranose sulfamate and related compounds” (1987):
The source made the active and inactive calls.

Key:
Mus musculus [1] = assay: Anticonvulsant activity by using a standard maximal electroshock test (MES) in mice, by intraperitoneal administration of the compound; assay type: functional; settings: ip
Procedure, shortened: (§1)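 Supramaximal electroshock: 50-mA current (60 Hz, 0.20 s) via corneal electrodes induced hind-limb tonic extension; inhibition of this component scored as activity. Mice dosed ip and/or po in aqueous solution or suspension (ca. 0.1% Tween 80, distilled water). Tested at 30, 60, 120 and 240 min (sometimes 45 min); ten mice per time point.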

Mus musculus [2] = assay: Anticonvulsant activity following p.o. administration by standard maximal electroshock test in mice.; assay type: functional; settings: po; procedure, shortened: as §1
Mus musculus [3] = assay: Anticonvulsant activity by using a standard maximal electroshock test (MES) in mice, by 100 mg/kg intraperitoneal administration of the compound; i =inactive; assay type: functional, organism-based; design: dose 100 mg/kg; procedure, shortened: as §1
Mus musculus [4] = assay: Anticonvulsant activity by using a standard maximal electroshock test (MES) in mice, by 100 mg/kg intraperitoneal administration of the compound; I=inactive, 0-10% block; assay type: functional, organism-based; design: dose 100 mg/kg; procedure, shortened: as §1
Mus musculus [5] = assay: Anticonvulsant activity by using a standard maximal electroshock test (MES) in mice, by 200 mg/kg peroral administration of the compound; I=inactive, 0-10% block; assay type: functional, organism-based; design: dose 200 mg/kg; procedure, shortened: as §1
Mus musculus [6] = assay: Percentage block of the hind-limb tonic-extensor seizure was determined after application of an electric shock to mice for 60 min followed by 100 mg/kg intraperitoneal dose; assay type: functional; procedure, shortened: as §1
Mus musculus [7] = assay: Percentage block of the hind-limb tonic-extensor seizure was determined after application of an electric shock to mice for 120 min followed by 200 mg/kg peroral dose; assay type: functional; settings: route oral; procedure, shortened: as §1
Mus musculus [8] = assay: Percentage block of the hind-limb tonic-extensor seizure was determined after application of an electric shock to mice for 30 min followed by 100 mg/kg intraperitoneal dose; assay type: functional; procedure, shortened: as §1
Mus musculus [9] = assay: Percentage block of the hind-limb tonic-extensor seizure was determined after application of an electric shock to mice for 30 min followed by 200 mg/kg peroral dose; assay type: functional; settings: route oral; procedure, shortened: as §1
Mus musculus [10] = assay: Percentage block of the hind-limb tonic-extensor seizure was determined after application of an electric shock to mice for 240 min followed by 100 mg/kg intraperitoneal dose; assay type: functional; procedure, shortened: as §1
Mus musculus [11] = assay: Percentage block of the hind-limb tonic-extensor seizure was determined after application of an electric shock to mice for 240 min followed by 200 mg/kg peroral dose; assay type: functional; settings: route oral; procedure, shortened: as §1
Mus musculus [12] = assay: Percentage block of the hind-limb tonic-extensor seizure was determined after application of an electric shock to mice for 60 min followed by 200 mg/kg peroral dose; assay type: functional; settings: route oral
Procedure, shortened: (§2)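 Mouse MES test: supramaximal seizure from a 50-mA current (60 Hz, 0.20-s) through corneal electrodes. […] Ten mice per time point. Compound given in aqueous solution or in suspension in ca. 0.1% Tween 80 and distilled water. Free food and water except during testing.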

Mus musculus [13] = assay: Anticonvulsant activity by using a standard maximal electroshock test (MEST) in mice, by 100 mg/kg intraperitoneal administration of the compound; I=inactive; assay type: functional, organism-based; design: dose 100 mg/kg
Procedure, shortened: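 Threshold electroshock: 8-mA current (60 Hz, 0.25 s) via ear-clip electrodes, the CS97 in these mice, induced hind-limb tonic extension; inhibition scored as activity. Mice given drug intraperitoneally in aqueous solution or suspension (ca. 0.1% Tween 80, distilled water). Tested at 30 min, sometimes also 240 min; ten mice per time point.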

Mus musculus [14] = assay: Percentage block of the hind-limb tonic-extensor seizure was determined after application of an electric shock to mice for 120 min followed by 100 mg/kg intraperitoneal dose; assay type: functional; procedure, shortened: as §1
Mus musculus [15] = assay: Anticonvulsant activity by using a standard maximal electroshock test (MES) in mice, by 100 mg/kg intraperitoneal administration; i=inactive; assay type: functional, organism-based; design: dose 100 mg/kg; procedure, shortened: as §1
Mus musculus [16] = assay: Anticonvulsant activity by using a standard maximal electroshock test (MES) in mice, by 200 mg/kg intraperitoneal administration of the compound; I=inactive, 0-10% block; assay type: functional, organism-based; design: dose 200 mg/kg; procedure, shortened: as §1
Mus musculus [17] = assay: Anticonvulsant activity by using a standard maximal electroshock test (MES) in mice, by 400 mg/kg peroral administration of the compound; I=inactive, 0-10% block; assay type: functional, organism-based; design: dose 400 mg/kg; procedure, shortened: as §1
Mus musculus [18] = assay: Percentage block of the hind-limb tonic-extensor seizure was determined after application of an electric shock to mice for 60 min followed by 200 mg/kg intraperitoneal dose; assay type: functional; procedure, shortened: as §2
Mus musculus [19] = assay: Percentage block of the hind-limb tonic-extensor seizure was determined after application of an electric shock to mice for 60 min followed by 400 mg/kg peroral dose; assay type: functional; settings: route oral; procedure, shortened: as §2
Mus musculus [20] = assay: Percentage block of the hind-limb tonic-extensor seizure was determined after application of an electric shock to mice for 120 min followed by 200 mg/kg intraperitoneal dose; assay type: functional; procedure, shortened: as §1
Mus musculus [21] = assay: Percentage block of the hind-limb tonic-extensor seizure was determined after application of an electric shock to mice for 120 min followed by 400 mg/kg peroral dose; assay type: functional; settings: route oral; procedure, shortened: as §1
Mus musculus [22] = assay: Percentage block of the hind-limb tonic-extensor seizure was determined after application of an electric shock to mice for 30 min followed by 200 mg/kg intraperitoneal dose; assay type: functional; procedure, shortened: as §1
Mus musculus [23] = assay: Percentage block of the hind-limb tonic-extensor seizure was determined after application of an electric shock to mice for 30 min followed by 400 mg/kg peroral dose; assay type: functional; settings: route oral; procedure, shortened: as §1
Mus musculus [24] = assay: Percentage block of the hind-limb tonic-extensor seizure was determined after application of an electric shock to mice for 240 min followed by 200 mg/kg intraperitoneal dose; assay type: functional; procedure, shortened: as §1
Mus musculus [25] = assay: Percentage block of the hind-limb tonic-extensor seizure was determined after application of an electric shock to mice for 240 min followed by 400 mg/kg peroral dose; assay type: functional; settings: route oral; procedure, shortened: as §1

CCCCCCCCCC1(C)OCC(COS(N)(=O)=O)O1 (configuration not stated)
ED50 (Mus musculus [1]): 319 mg/kg | ED50 (Mus musculus [2]): > 200 mg/kg

COC1(COS(N)(=O)=O)OC(CO)[C@@H](O)C1O (some centres not stated)
ED50 (Mus musculus [3]): inactive

CC1(C)OC2[C@H](O)[C@H](O)CO[C@@]2(COS(N)(=O)=O)O1 (some centres not stated)
ED50 (Mus musculus [4]): inactive | ED50 (Mus musculus [5]): inactive | Block (Mus musculus [6]): 0% | Block (Mus musculus [7]): 0% | Block (Mus musculus [8]): 0% | Block (Mus musculus [9]): 0% | Block (Mus musculus [10]): 0% | Block (Mus musculus [11]): 0% | Block (Mus musculus [12]): 0%

NS(=O)(=O)OCC1CCCCO1 (configuration not stated)
ED50 (Mus musculus [1]): 195 mg/kg | ED50 (Mus musculus [2]): 154 mg/kg

CC1(C)OC2C3OC(C)(C)O[C@]3(COC(N)=O)OC[C@H]2O1 (some centres not stated)
ED50 (Mus musculus [13]): inactive

NS(=O)(=O)OCC1(O)OC[C@@H](O)[C@@H](O)C1O (some centres not stated)
ED50 (Mus musculus [3]): inactive

NS(=O)(=O)OCCc1ccccc1 [SULFAMIC ACID PHENETHYL ESTER]
ED50 (Mus musculus [1]): ~50 mg/kg | ED50 (Mus musculus [2]): ~100 mg/kg | Block (Mus musculus [6]): 100% | Block (Mus musculus [14]): 70% | Block (Mus musculus [7]): 100% | Block (Mus musculus [8]): 90% | Block (Mus musculus [9]): 70% | Block (Mus musculus [10]): 20% | Block (Mus musculus [11]): 80% | Block (Mus musculus [12]): 100%

NS(=O)(=O)OCC1COc2ccccc2O1 (configuration not stated)
ED50 (Mus musculus [1]): ~100 mg/kg | ED50 (Mus musculus [2]): 118 mg/kg | Block (Mus musculus [6]): 60% | Block (Mus musculus [14]): 30% | Block (Mus musculus [7]): 80% | Block (Mus musculus [9]): 100% | Block (Mus musculus [10]): 0% | Block (Mus musculus [11]): 80% | Block (Mus musculus [12]): 100%

CN(C)S(=O)(=O)OC[C@@]12OC[C@H]3OC(C)(C)OC3C1OC(C)(C)O2 (some centres not stated)
ED50 (Mus musculus [1]): > 100 mg/kg | ED50 (Mus musculus [2]): > 200 mg/kg | Block (Mus musculus [6]): 30% | Block (Mus musculus [14]): 50% | Block (Mus musculus [7]): 80% | Block (Mus musculus [8]): 30% | Block (Mus musculus [9]): 30% | Block (Mus musculus [10]): 30% | Block (Mus musculus [11]): 80% | Block (Mus musculus [12]): 40%

CC(=O)Nc1nnc(S(N)(=O)=O)s1 [ACETAZOLAMIDE]
ED50 (Mus musculus [2]): 45 mg/kg

CC1(C)OC2C3OC(C)(C)O[C@]3(COC(=O)Nc3ccccc3)OC[C@H]2O1 (some centres not stated)
ED50 (Mus musculus [15]): inactive | ED50 (Mus musculus [16]): inactive | ED50 (Mus musculus [17]): inactive | Block (Mus musculus [18]): 0% | Block (Mus musculus [19]): 0% | Block (Mus musculus [20]): 0% | Block (Mus musculus [21]): 0% | Block (Mus musculus [22]): 0% | Block (Mus musculus [23]): 0% | Block (Mus musculus [24]): 0% | Block (Mus musculus [25]): 0%
